The list is not random: actives were taken first. Their share in the collection is about 1.3%.
Hck Nef HTS – blocks Nef-activated human Hck kinase | Recombinant Hck-YEEI plus Nef, Z-Lyte FRET kinase assay | AID 463187 | inhibition, % at 20 µM | 220,000 tested, 0.68% active;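 active = Hck-Nef kinase inhibition above about 50%, limit read from the data; inactive = inhibition below that limit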;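 note: 0% = DMSO with Hck plus Nef and 100% = Hck alone without Nef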
H9c2 TAG inh – reduces triacylglycerol accumulation in H9c2 cells | inhibition, % at 12.5 µM | 230,000 tested, 0.66% active | Nile Red lipid (TAG) fluorescence; cells loaded with 200 µM oleic acid;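 active = pattern-corrected inhibition of lipid staining of at least 50% with the nuclear-stain viability signal not falling by more than 50%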;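 note: 0% = DMSO wells and 100% = triacsin C control wells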
MDM2 E3 inh – Mdm2 E3 ligase (human) inhibition; 210,000 tested, 0.11% active; AID 1230; signal enhancement, % at 5 µM; Q00987; cell-based MDM2 ubiquitination luciferase reporter, 2 h; 0 = plate control, 100 = twice control, blank-subtracted;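 active = signal enhancement of 30% or more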;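 note: luminescence tracks abundance of the self-degrading MDM2-luciferase fusion protein; higher signal means inhibition of MDM2 E3 ligase activity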
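Material: stable MDM2–luciferase fusion reporter cells / Quantity: 2000 cells/well / Dosing: single 5 µM compound dose, 0.2% final DMSO / Buffer or medium: DMEM / Schedule: 4 h cell settling then 2 h compound exposure, 37 °C / Detection: luminescence with SteadyLite reagent, 15 min at room temperature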
Rad51 HR inh – blocks human Rad51 in homologous recombination | Q06609 | inhibition, % at 10 µM | 200,000 tested, 0.085% active | AID 1385 | hRad51 DNA strand exchange, fluorescence dequenching;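 active = inhibition above 40% at the single screening dose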;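 note: 0% = DMSO control wells and 100% = blanks with heterologous ssDNA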
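Material: Human Rad51 nucleoprotein filaments preassembled on unlabelled ssDNA | Also added: Labelled 47-mer dsDNA for strand exchange | Dosing: Single dose, 10 µM final compound | Schedule: 30-min compound preincubation and 15-min exchange, both room temperature | Technique: Fluorescence dequenching at 485/520 nm | Measure: Percent inhibition relative to plate controls and blanks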
PKD1 kinase inh – PKD1 (human) kinase inhibition | Q15139 | PKD1 kinase fluorescence polarization assay | inhibition, % (test concentration not listed) | 200,000 tested, 0.056% active | AID 797; in the data active = inhibition above about 50%
PERK inhibitor – human PERK inhibition, primary cell-based screen. Q9NZJ5. CHO PERK-DD fusion, SEAP luminescence translation reporter. inhibition, % at 5.6 µM. 220,000 tested, 0.17% active. AID 1416;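 active = inhibition above the mean inhibition of all tested compounds plus 3 SD, set separately per screening campaign, cut at about 2.9% in these data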;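 note: PERK kinase domain activated by AP20187 dimerizer at 100 nM; 0% = DMSO with dimerizer and 100% = rapamycin at 8.4 µM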
Target sequence (Q9NZJ5 whole entry, looked up, the tested form may be a part): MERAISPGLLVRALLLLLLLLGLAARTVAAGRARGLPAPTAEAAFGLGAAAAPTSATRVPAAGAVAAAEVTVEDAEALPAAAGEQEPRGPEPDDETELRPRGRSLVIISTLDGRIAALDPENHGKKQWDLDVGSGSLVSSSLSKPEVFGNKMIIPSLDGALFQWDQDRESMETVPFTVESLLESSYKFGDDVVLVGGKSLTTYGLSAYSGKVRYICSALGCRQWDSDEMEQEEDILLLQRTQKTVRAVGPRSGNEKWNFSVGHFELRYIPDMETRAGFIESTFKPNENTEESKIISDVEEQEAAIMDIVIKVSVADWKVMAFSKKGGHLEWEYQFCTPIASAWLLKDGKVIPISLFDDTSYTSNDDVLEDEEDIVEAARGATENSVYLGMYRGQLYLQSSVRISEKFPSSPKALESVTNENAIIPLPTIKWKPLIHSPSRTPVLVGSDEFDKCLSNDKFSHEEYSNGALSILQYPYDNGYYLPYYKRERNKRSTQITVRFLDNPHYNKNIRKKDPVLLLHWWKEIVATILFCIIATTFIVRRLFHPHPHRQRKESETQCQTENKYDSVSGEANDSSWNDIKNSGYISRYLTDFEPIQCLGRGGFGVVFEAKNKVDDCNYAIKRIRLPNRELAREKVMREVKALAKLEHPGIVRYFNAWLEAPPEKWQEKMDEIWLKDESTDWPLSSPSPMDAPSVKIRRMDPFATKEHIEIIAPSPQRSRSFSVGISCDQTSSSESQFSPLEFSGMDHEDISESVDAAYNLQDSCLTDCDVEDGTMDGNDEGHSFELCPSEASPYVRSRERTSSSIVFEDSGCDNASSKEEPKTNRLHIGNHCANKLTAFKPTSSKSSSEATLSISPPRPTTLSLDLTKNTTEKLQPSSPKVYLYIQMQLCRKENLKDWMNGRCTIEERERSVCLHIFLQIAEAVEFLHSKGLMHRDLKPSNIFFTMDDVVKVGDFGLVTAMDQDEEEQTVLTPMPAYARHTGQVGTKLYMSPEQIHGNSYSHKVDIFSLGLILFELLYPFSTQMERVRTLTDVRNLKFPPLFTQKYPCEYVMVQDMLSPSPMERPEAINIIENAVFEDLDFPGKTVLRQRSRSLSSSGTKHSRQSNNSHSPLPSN
TAG conf – confirmation of triacylglycerol accumulation inhibitors; shares compounds with H9c2 TAG inh; H9c2 lipid accumulation, Nile Red fluorescence; cells loaded with 200 µM oleic acid; inhibition, % at 12.5 µM; 990 tested, 71% active;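 active = mean inhibition across replicates of 40% or more; inactive = mean inhibition below 40%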;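 note: plate controls were DMSO only wells for no effect and Triacsin C treated wells for full effect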
Numbers without * were called inactive; · = no result shown.

SMILES	Hck Nef HTS	H9c2 TAG inh	MDM2 E3 inh	Rad51 HR inh	PKD1 kinase inh	PERK inhibitor	TAG conf
C=CCNc1nc(Nc2ccc(OC)c(OC)c2)c2sc(-c3ccccc3)cc2n1	·	70*	·	·	·	·	82*
CN1C=CC=C/C1=C1/N=C(c2ccccc2)OC1=O	1	1	-1	4	-4	0	·
CN(C)CCCNc1cc(C(C)(C)C)nc2c(-c3ccc(Cl)cc3)cnn12	-9	130	-11	-2	·	1	·
Cc1c(O)c(CN2CCCC2)cc2c3c(c(=O)oc12)CCC3	34	·	·	-7	-10	0	·
O=C(c1cc(-c2ccncc2)nc2ccccc12)N1CCN(c2ccccn2)CC1	2	·	-7	4	-12	-1	·
COc1cc2c(cc1NC(=O)Nc1cccc(C)c1)oc1ccccc12	1	51*	-10	-1	3	0	33
CCOc1ccccc1NC(=O)N1CCCC1C(=O)Nc1ccc(-n2cnnn2)c(C)c1 (stereo unspecified)	2	56*	-9	0	7	-1	39
CN(C)CCCOC(=O)COc1ccc(Br)cc1	3	2	-9	7	·	1	·
O=S1(=O)N[C@@H](c2ccccc2)COc2cc(Br)ccc21	·	-22	·	·	·	·	·
CCN1CCN(Cc2ccc(NC(=O)c3cc(NC(=O)C(=O)c4c[nH]c5ccccc45)cc(OC)c3)cc2C(F)(F)F)CC1	19	104*	9	-8	·	·	94*
C=C(C)COc1ccc(-c2[nH]ncc2-c2ccc(OC)c(OC)c2)c(O)c1	-1	10	2	2	-9	0	·
COc1ccc(-c2nc(CN3CCCCC3c3nccn3C)c(C)o2)c(C)c1C (stereo unspecified)	21	-19	-10	3	-2	0	·
COc1cc(-c2coc3c(C(=O)NCc4ccc(C(F)(F)F)cc4)cccc23)ccc1O	·	54*	·	·	·	·	27
CS(=O)(=O)N(Cc1ccccc1)c1ccc(C(=O)NCc2cccnc2)cc1	-1	-2	-2	2	2	0	·
CCN1C(=O)[C@H]2[C@@H](c3ccc(C)cc3)N[C@]3(CCCN(Cc4cccn4C)C3=O)[C@H]2C1=O	·	9	·	·	·	·	·
CCS(=O)c1ccccc1C(=O)OC(C)C(=O)Nc1ccc(S(=O)(=O)N2CCCC2)cc1 (stereo unspecified)	·	-5	·	·	·	·	·
CCN1CCN(C(=O)/C(C#N)=C/c2ccc(OC(F)F)cc2)CC1	14	-9	-15	-1	-2	0	·
Cc1ccc(Cl)cc1NC(=S)N/N=C/c1cccc2ccccc12	-4	69*	0	10	·	-1	85*
O=C(CSc1ccc2ccccc2c1)Nc1ccncc1	3	·	·	·	-10	1	·
CC(C)c1cn(C2OC(COC(=O)c3ccccc3)C(OC(=O)c3ccccc3)C2OC(=O)c2ccccc2)c(=O)[nH]c1=O (stereo unspecified)	·	-7	·	-1	·	·	·
CC(C)CNC(=O)CN(C)S(=O)(=O)c1ccc(F)cc1	3	·	2	·	22	1	·
CC(=O)N=c1c(C#N)cc2c(=O)n3ccccc3nc2n1Cc1ccccc1	19	·	-6	-5	-6	1	·
COc1cc2c(c(OC)c1OC)-c1ccc(SC)c(=O)cc1C(NC=O)CC2 (stereo unspecified)	·	69*	·	·	·	·	47*
CCOc1c(Br)cc(CNC2CCCCCCC2)cc1OC	-20	70*	-11	-6	-12	-2	80*
CC(C)(C)c1csc(NC(=O)c2cccs2)n1	3	73*	-14	-1	-7	1	34
SMILES	Hck Nef HTS	H9c2 TAG inh	MDM2 E3 inh	Rad51 HR inh	PKD1 kinase inh	PERK inhibitor	TAG conf
COc1ccc2nc3cc([N+](=O)[O-])ccc3c(NNc3ccc([N+](=O)[O-])cc3)c2c1	·	50*	·	·	·	·	44*
COC(=O)c1ccc(Oc2cc(C)nc(SC)n2)cc1	-1	51*	-37	0	0	0	41*
CCC(C)(C)NC(=O)C(c1ccc(OC)cc1)N(CC1CCCO1)C(=O)CCC(=O)Nc1cc(C)on1 (stereo unspecified)	7	57*	-2	7	-8	0	41*
Cc1ccc(OCC(=O)Nc2ccc([N+](=O)[O-])cc2)cc1	6	-25	-1	·	-7	0	·
O=[N+]([O-])c1cc2c(cc1/C=N/NS(=O)(=O)c1ccc(Br)cc1)OCO2	24	·	-11	-2	-6	1	·
NNC(=O)CCN1CCCCC1	27	83*	1	12	-9	2	3
CN(C)C1C(=O)c2ccccc2C1=O	2	·	-6	5	-2	0	·
O=C(Nc1ccccc1)c1ccc(NCC2CCCO2)c(S(=O)(=O)N2CCOCC2)c1 (stereo unspecified)	1	66*	-17	3	-6	1	46*
CCCCNC(=O)CSc1nc2ccc(Nc3nc(N4CCOCC4)nc(N4CCOCC4)n3)cc2s1	23	57*	-7	6	·	1	-3
O=C(c1ccc(Cl)c(S(=O)(=O)N2CCCCCC2)c1)N1CCCC1	14	5	-71	0	·	-2	·
O=C1CC(SC2=NCCS2)C(=O)N1c1cccc(Cl)c1Cl (stereo unspecified)	-1	7	-1	10	4	2	·
CC(C)=CCC/C(C)=C/CNC(=O)C[C@H]1C[C@H](C(=O)N2CCCCC2)[C@@]2(CCc3ccccc3)c3[nH]c4cc(-c5ccco5)ccc4c3CCN2C1=O	·	69*	·	·	·	·	92*
O=C(NCCC1=CCCCC1)C1CCN(C(=O)Nc2ccccc2)CC1	1	51*	6	-4	3	-1	33
COC(=O)CCCNC(=O)c1ccc2oc(CCCc3ccccc3)nc2c1	·	-23	·	·	·	·	·
CC(C)(C)c1cc(NCc2ccccn2)n2ncc(-c3ccc(Cl)cc3)c2n1	-5	52*	0	-19	·	1	44*
COc1ccc(C(=O)Nc2ccc(Cl)cc2C(=O)NCc2ccco2)cc1OC	1	52*	-32	0	-5	-1	17
CC(C)CCN(C(=S)Nc1cccc(F)c1)C1CCN(C(C)C)CC1	14	-5	·	·	-1	1	·
CCOC(=O)c1cc(-c2ccncc2)nc2c1c(C)nn2-c1ccccn1	2	68*	-21	1	-10	0	43*
Cc1cc(C)cc(CC(=O)N2CCC2(C)C(=O)NS(=O)(=O)c2ccc(Cl)s2)c1 (stereo unspecified)	·	75*	·	·	·	·	4

Screening results: PubChem BioAssay, several laboratories
